From publication PMC5992617 (ACS chemical biology, 2017)
Read-outs that look alike come from different tables or passages of the source. Values belong to the molecule of their own block, whether it stands above or below them. Where no end group is shown, it is not given here. FAM = fluorescein amidite

Tests used:
HT1080 cells = test: Clonogenic survival assay in HT1080 cells with cisplatin; assay type: cell-based, human; conditions: cisplatin 0.6 μM, 4 or 5 1.5 μM, alone
How it was run: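 HT1080 cells in RPMI 1640 with 10% FBS and 1% penicillin/streptomycin at 37°C, 5% CO₂. Seeded at 600 cells/well in 6-well plates and left overnight. […] Fixed in methanol/acetic acid and Coomassie-stained. Colonies of ≥40 cells counted relative to DMSO controls; Student t-test.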

[1] = system: HPRT gene mutation frequency in HT1080 cells; test: HPRT mutagenesis assay in HT1080 cells; assay type: cell-based, human; conditions: cisplatin alone 0.6 μM
[2] = system: wild-type (WT) mouse embryonic fibroblasts (MEFs); test: Clonogenic survival assay in WT MEFs with cisplatin; assay type: cell-based; conditions: cisplatin 0.6 μM, 4 or 5 1.5 μM, alone
How it was run: (§1)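 Wild-type or Rev1⁻/⁻ mouse embryonic fibroblasts in DMEM with 10% FBS and 1% penicillin/streptomycin at 37°C, 5% CO₂. Seeded at 600 cells/well and left overnight. […] Colonies of ≥40 cells Coomassie-counted and expressed relative to DMSO controls. Two experiments, each in triplicate.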

[3] = system: Rev1^−/− mouse embryonic fibroblasts (MEFs); test: Clonogenic survival assay in Rev1−/− MEFs with cisplatin; assay type: cell-based; conditions: cisplatin 0.6 μM alone
How it was run: as §1

[4] = target: T1, C-terminal domain from human Rev1 (Rev1-CT) (human, UniProt Q9UBZ9 1158-1251); test: fluorescence polarisation
T1 sequence (looked up): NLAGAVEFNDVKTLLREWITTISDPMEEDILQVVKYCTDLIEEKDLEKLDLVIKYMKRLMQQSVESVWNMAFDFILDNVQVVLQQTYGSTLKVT

[5] = target: T1, C-terminal domain from human Rev1 …; test: fluorescence polarisation; remark: listed apart in the source
[6] = target: T1, C-terminal domain from human Rev1 …; test: SEC

Molecule: N.N.[Cl][Pt][Cl] [cisplatin]
Colony formation of HT1080 cells, single agent (HT1080 cells): minimal effect on colony formation
Increase in HPRT mutations compared to non-treated cells [1]: approximately 1.9 fold
Clonogenic growth of WT MEFs, single agent [2]: minimal effect on clonogenic growth
Sensitivity of Rev1−/− MEFs to cisplatin compared with WT MEFs [3]: significantly more sensitive

IC50 [4]: 7.3 ± 1.4 µM
IC50 [5]: 6.6 ± 0.1 µM
Molecule: EMSHKKSFFDKKRSER (peptide, UniProt Q9UBT6 560-575, looked up) [unlabeled Polκ-RIR]

binding result [6]: binds
Molecule: {FAM}-EMSHKKSFFDKKRSER (peptide, UniProt Q9UBT6 560-575, looked up)
